Rows were chosen to be rich in hits. Some 2.9% of all compounds tested hit in one or more screens of this group.
E-sel inducer = E-selectin induction in HUVECs, primary screen, imaging, HUVEC, immunofluorescence imaging, single point. P16581. normalized: neutral wells 0, TNF-alpha wells 100. activation, % at 7.58 µM. 0.37% of 260,000 active;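 active = mean E-selectin-positive cell signal at least 10% of the positive control, reached in at least 60% of replicates, without over 20% cell loss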
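assay system = HUVEC, human umbilical vein endothelial cells | input = 3,000 HUVEC seeded per well | medium = EGM-2 growth medium on 0.1% gelatin-coated wells | dosing = one compound dose added by pin transfer | signal = immunofluorescence imaging | read-out basis = % PE-positive cells | control set = TNF-alpha, DMSO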
DENV2 CPE rescue = inhibitors of DENV2 cytopathic effect, primary screen, cell-based, plate reader, single concentration; DENV2-infected cells, cytopathic effect rescue; CPE inhibition, % at 9.99 µM; 1.7% of 350,000 active; in the data active = CPE inhibition above about 20%, passing the limit was not always enough; tested in BHK-21 cells
SIRT5 inh = SIRT5 desuccinylase inhibitors, primary screen, biochemical, fluorescence imaging, single point, set 5 | Purified SirT5, succinyl-peptide AMC, trypsin-coupled fluorescence | inhibition, % at 15 µM | AID 652115, 2013 | 1.1% of 330,000 active | NAD-dependent protein deacylase sirtuin-5, mitochondrial (Homo sapiens), Q9NXA8; in the data active = inhibition above about 15%
Each line names hits and unclear results; the compound was inactive in the other large screens.

COc1ccc(N2CCN(C(=O)NC(=O)c3ccc(Cl)cc3)CC2)cc1	none
O=C(C1CC1)N1CC2(C1)[C@H](c1ccccc1)[C@@H](CO)N2Cc1ccc(Cl)cc1	none
CCN(C[C@@H]1[C@@H](c2ccccc2)[C@H](CO)N1S(C)(=O)=O)C(=O)C1CC1	none
Cc1cccc(N2C(=O)N3[C@H](c4ccc(F)cc4)[C@@H]4C(=O)N(C5CCCCC5)C(=O)[C@@H]4[C@]3(Cc3ccc(Cl)cc3)C2=O)c1	none
O=C(NCc1ccccc1)C1C(=O)Nc2ccccc2C(=O)N1C1CCCC1 (configuration not stated)	none
CC(C)c1ccc(N(C(=O)c2snc(C(N)=O)c2N)C(C(=O)NCC2CCCO2)c2ccc(N(C)C)cc2)cc1 (configuration not stated)	DENV2 CPE rescue 32 (no result: SIRT5 inh)
O=C(CSc1nccc(=O)[nH]1)N1CCOCC1	DENV2 CPE rescue 115
O=C(C1CC1)N1CC2(C1)[C@H](c1ccccc1)[C@@H](CO)N2Cc1nccs1	DENV2 CPE rescue 37
NC(=O)c1nsc(C(=O)N(c2ccccc2)C(C(=O)NC2CCCC2)c2ccc3ncccc3c2)c1N (configuration not stated)	DENV2 CPE rescue 39
COc1ccc(Nc2c(-c3cccc(OC)c3)nc3nc(C)cc(C)n23)cc1	none (no result: SIRT5 inh)
C[C@H]1CN([C@@H](C)CO)C(=O)c2cccc(NS(=O)(=O)c3cccs3)c2O[C@H]1CN(C)C(=O)Nc1ccc(F)cc1	none
Cc1ccc(C)c(S(=O)(=O)N2CCCC2CNC(=O)C(=O)NCCc2ccccc2)c1 (configuration not stated)	none
Cc1cc(NS(=O)(=O)c2ccc(NC(=O)C(C)Oc3ccc(C(C)C)cc3)cc2)no1 (configuration not stated)	DENV2 CPE rescue inconclusive
COc1ccc(S(=O)(=O)N(C)C[C@H]2OCCCC[C@@H](C)Oc3ccc(NS(=O)(=O)c4ccc(F)cc4)cc3C(=O)N([C@@H](C)CO)C[C@H]2C)cc1	SIRT5 inh 18
C=CCNC(=S)Nc1cccc2[nH]ncc12	none
COc1ccc(CNc2ncnc3c2[nH]c2ccccc23)cc1	none (no result: E-sel inducer)
O=C(NCCS(=O)(=O)NCc1ccccc1Cl)c1ccc2c(c1)OCO2	none (no result: E-sel inducer)
CCC(=O)Nc1ccc2c(c1)OC[C@H](C)N(Cc1cccc(F)c1)C[C@@H](C)[C@H](OC)CN(C)C2=O	SIRT5 inh 19.6 (no result: DENV2 CPE rescue)
CCOC(=O)C(=O)C1=CN(Cc2ccccc2)C=C(C#N)C1	E-sel inducer 52.0
C[C@H]1CN([C@@H](C)CO)C(=O)c2cc(NS(C)(=O)=O)ccc2O[C@@H]1CN(C)Cc1ccncc1	none
Cc1cccc(CN(C)C[C@@H]2OCc3cnnn3CCCC(=O)N([C@H](C)CO)C[C@@H]2C)c1	SIRT5 inh 15
O=C(O)c1ccccc1-c1ccc(/C=C2\SC(=O)N(c3ccccc3)C2=O)o1	none
C/C(CC(=O)Nc1ccc(N(C)C)cc1)=N\NC(=O)C(=O)NCc1ccccc1	none
C[C@@H]1CN([C@@H](C)CO)S(=O)(=O)c2ccc(C3=CCCC3)cc2O[C@H]1CN(C)Cc1ccncc1	none
C[C@H](CO)N1C[C@H](C)[C@H](CN(C)Cc2ccncc2)Oc2cc(C3=CCCC3)ccc2S1(=O)=O	DENV2 CPE rescue 36
COc1ccc(-c2nc(CN3CCC(C(=O)N4CCOCC4)CC3)c(C)o2)c(OC)c1	DENV2 CPE rescue 44 (no result: E-sel inducer)
Cc1ccc(S(=O)(=O)Nc2cccc3c2O[C@H](CN(C)S(=O)(=O)c2ccc(Cl)cc2)[C@H](C)CN([C@H](C)CO)C3=O)cc1	none
COc1cccc(C(=O)N2C[C@H]3[C@@H](c4ccccc42)[C@H](CO)N3C(=O)c2ccc(F)cc2)c1	DENV2 CPE rescue 26.7
COc1ccc(OC)c(NC(=O)CSc2sc3c(O)cc(=O)[nH]c3c2C#N)c1	none
COCCCNc1nc(-c2ccc(Cl)cc2)nc2ccccc12	DENV2 CPE rescue inconclusive
C[C@H](CO)N1C[C@H](C)[C@@H](CN(C)C(=O)CC2CC2)Oc2ncc(C#CC(C)(C)O)cc2C1=O	none
CCOc1ccc(N(CC)C(=O)c2cn(CC)c(=O)c3cc(OC)c(OC)cc23)cc1	none
Cc1cc(C)cc(NC(=O)CN2CCC(NC(=O)c3cccc(F)c3)CC2)c1	none (no result: E-sel inducer)
O=C(NCC[C@@H]1CC[C@@H](NS(=O)(=O)c2cccc(F)c2)[C@@H](CO)O1)C1CC1	none
CCOc1ccc2[nH]c3ncccc3c(=O)c2c1	DENV2 CPE rescue 30
CC(C)NC(=O)N1[C@H](CO)[C@H]2c3ccccc3N(C(=O)Nc3cccc(Cl)c3)C[C@H]21	none
O=C(O)c1ccccc1NS(=O)(=O)c1ccc(NN=Cc2cccc(Cl)c2)c([N+](=O)[O-])c1	none

High-throughput results: PubChem BioAssay, Broad Institute
